Measured values taken from article PMC4077287 (Angewandte Chemie (International ed. in English), 2013).

Columns and labels:
[1] = test system: apoptotic tumors; conditions: ref 7a; cited from earlier work
[2] = test system: caspase-3 level in HeLa tumor xenograft; experiment: Caspase-3 level detected in Dox-treated tumors; assay type: in vivo, nude mice; conditions: intratumoral Dox 0.2 mg, 4 days post treatment
Method in brief: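 HeLa xenografts on the right shoulder of nude mice were imaged before and 4 days after intratumoral Dox (0.2 mg). The 18F-labeled caspase-3-activatable nano-aggregation tracer or its D-peptide control (5–15 MBq) was given i.v. by tail vein. Static 5 min PET scans were taken at 65, 125 and 182 min post injection. Tumor and muscle uptake was reported as %ID/g, with the tumor/muscle ratio taken from average region uptake.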

[3] = test system: caspase-3 activity in HeLa cell lysates; experiment: Caspase-3 assay of lysates of Dox-treated HeLa cells; assay type: cell-based; conditions: doxorubicin 2 μM, 24 h

| SMILES | trend of uptake in apoptotic tumors over time after injection [1] | caspase-3 level increase in treated tumors [2] [fold] | caspase-3 activity of lysates of Dox-treated cells vs non-treated cells [3] [fold] |
| --- | --- | --- | --- |
| O=C1C(=O)N(Cc2cn(CC[18F])nn2)c2ccc(S(=O)(=O)N3CCCC3COc3ccc(F)cc3F)cc21 (stereo not drawn) [[^18F]ICMT-11] | decreased over the time after injection | – | – |
| COc1cccc2c1C(=O)c1c(O)c3c(c(O)c1C2=O)C[C@@](O)(C(=O)CO)C[C@@H]3O[C@H]1C[C@H](N)[C@H](O)[C@H](C)O1 [Dox, doxorubicin] | – | 1.9 | 9.5 |
